In the array DNA melting data of Ke et al. (doi:10.1101/2024.01.08.574731):

Assays:
[1] = melting temperature; fluorescence melt of hairpins on a sequencing array, two-state fit, raised by 9.35 °C to match UV melts; details: sodium 0.088 M
Method in brief: (§1)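 On a sequenced MiSeq flow cell, library hairpins with annealed Cy3 and quencher oligos were imaged for Cy3 fluorescence in 2.5 °C steps up to 60 °C, in 50 mM Na-HEPES pH 8.0, 25 mM NaCl. Normalisation used pre-quench Cy3 and control constructs. Bootstrapped two-state fits gave melting temperature and folding enthalpy, combined by inverse variance across four replicates and with fitted temperatures raised by 9.35 °C to match UV melts.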

[2] = folding enthalpy; higher = less favourable; fluorescence melt of hairpins on a sequencing array, two-state fit; details: sodium 0.088 M
Method in brief: as §1

| Sequence | Tm [1] [°C] | folding enthalpy [2] [kcal/mol] |
| --- | --- | --- |
| GCCAGCGAAAGCTGCGGC ((((((....)))..))) | 61.4 | -13 |
| GCCAGCGAAAGCTGTGGC ((((((....)))..))) | 56.6 | -15.1 |
| GCCAGGACGAAAGTCGGC (((..(((....)))))) | 52.6 | -27.3 |
| GCCAGGCGAAAGCAGGGC (((..((....))..))) | 64 | -32.1 |
| GCCAGGCGAAAGCCCAGC ((..(((....)))..)) | 40.2 | -13.5 |
| GCCAGGCGAAAGCTGGGC (((..((....))..))) | 62.9 | -27.1 |
| GCCAGGGAAACCTGGC ((((((....)))))) | 69.2 | -37.4 |
| GCCAGGGGAAACCCCAGC ((..(((....)))..)) | 38.3 | -21.5 |
| GCCAGTACGAAAGTAGGC (((..(((....)))))) | 43.4 | -23.8 |
| GCCAGTCGAAAGACCGGC (((.(((....))).))) | 55.3 | -36.4 |
| GCCATAGCGAAAGCTGGC (((..(((....)))))) | 56.5 | -25.5 |
| GCCATAGGAAACTACGGC (((.(((....))).))) | 40.6 | -29.9 |
| GCCATAGGAAACTATGAC (.(((((....))))).) | 34.1 | -18.2 |
| GCCATCGAAAGATCGGC ((((((....))).))) | 48.2 | -24.7 |
| GCCATCGAAAGATGTGGC ((((((....)))..))) | 46.6 | -23.4 |
| GCCATCGGAAACAATGGC (((((.(....).))))) | 44.7 | -29.6 |
| GCCATCGGAAACGATAGC ((.((((....)))).)) | 45 | -21.6 |
| GCCATCGGAAACGGTGGC ((((.((....)).)))) | 59.3 | -46.7 |
| GCCATGCGAAAGCAATGC ((..(((....)))..)) | 41.3 | -12.6 |
| GCCATGCGAAAGCACCGC ((..(((....)))..)) | 24.1 | -8.84 |
| GCCATGCGAAAGCACTGC ((..(((....)))..)) | 31.8 | -10.4 |
| GCCATGCGAAAGCAGCGC ((..(((....)))..)) | 47 | -17.2 |
| GCCATGCGAAAGCAGTGC ((..(((....)))..)) | 39.7 | -15.2 |

| Sequence | Tm [1] [°C] | folding enthalpy [2] [kcal/mol] |
| --- | --- | --- |
| GCCATGCGAAAGCATCGC ((.((((....)))).)) | 49.5 | -18.1 |
| GCCATGCGAAAGCTTAGC ((.(.((....)).).)) | 28 | -13.1 |
| GCCATGGAAACATGGC ((((((....)))))) | 67.7 | -34 |
| GCCATGGGAAACTGTGGC ((((..(....)..)))) | 47.1 | -28.2 |
| GCCATTGAAAAATGGC ((((((....)))))) | 58.4 | -39.8 |
| GCCATTGGAAACAACGGC (((.(((....))).))) | 43 | -33.1 |
| GCCATTGGAAACAATGGC (((((((....))))))) | 67.5 | -43.9 |
| GCCCAACGAAAGTTCGGC (((.(((....))).))) | 45.5 | -29.9 |
| GCCCAAGAAATTGGGC ((((((....)))))) | 63.1 | -33.3 |
| GCCCAAGGAAACTTAGGC (((.(((....))).))) | 35.4 | -21.9 |
| GCCCACCGAAAGGTAGGC (((.(((....))).))) | 55.5 | -38 |
| GCCCACCGAAAGGTGGC (((.(((....)))))) | 62.3 | -9.61 |
| GCCCACGAAAGTGACGGC ((((((....)))..))) | 49.6 | -19.9 |
| GCCCACGAAAGTGTCGGC ((((((....)))..))) | 48.4 | -19.6 |
| GCCCACGGAAACGTGGAC (.(((((....))))).) | 50.6 | -14.1 |
| GCCCAGCGAAAGCCGTGC ((.(.((....)).).)) | 27.1 | -7.02 |
| GCCCAGCGAAAGCGCGGC (((..((....))..))) | 61.9 | -22.1 |
| GCCCAGCGAAAGCGTGGC (((..((....))..))) | 62.4 | -23 |
| GCCCAGCGAAAGCTCAGC ((..(((....)))..)) | 32.6 | -8.74 |
| GCCCAGCGAAAGCTCGGC (((.(((....))).))) | 51.3 | -40.4 |
| GCCCAGCGAAAGCTCTGC ((..(((....)))..)) | 26.9 | -6.7 |
| GCCCAGCGAAAGCTTTGC ((..(((....)))..)) | 37.6 | -7.49 |
| GCCCATCGAAAGATGGC (((.(((....)))))) | 56.1 | -14 |

| Sequence | Tm [1] [°C] | folding enthalpy [2] [kcal/mol] |
| --- | --- | --- |
| GCCCATGGAAACGTGGGC (((((.(....).))))) | 59 | -38.2 |
| GCCCCACGAAAGTGCGGC (((.(((....))).))) | 54.3 | -29.6 |
| GCCCCAGCGAAAGCTGGC (((..(((....)))))) | 37.9 | -5.59 |
| GCCCCAGGAAACTAGGGC ((((.((....)).)))) | 46.4 | -29.1 |
| GCCCCCCCGAAAGGGGGC (((..(((....)))))) | 65.2 | -11.2 |
| GCCCCCCGAAAGGGAGGC (((.(((....))).))) | 67 | -29.8 |
| GCCCCCGAAAGGGAAGGC ((((((....)))..))) | 55.7 | -27 |
| GCCCCCGAAAGGGCCGGC ((((((....)))..))) | 54.3 | -16.4 |
| GCCCCCGAAAGGGCGGC ((((((....))).))) | 68.5 | -23.2 |
| GCCCCCGGAAACAGGGGC (((((.(....).))))) | 56.7 | -35 |
| GCCCCCGGAAACGGGAGC ((.((((....)))).)) | 54.2 | -25 |
| GCCCCGACGAAAGTCGGC (((..(((....)))))) | 41.1 | -4.92 |
| GCCCCGCGAAAGCCGCGC ((.(.((....)).).)) | 31.5 | -13.7 |
| GCCCCGCGAAAGCGCTGC ((..(((....)))..)) | 31.6 | -9.38 |
| GCCCCGCGAAAGCTGAGC ((.(.((....)).).)) | 35 | -10.7 |
| GCCCCGCGAAAGCTTGGC (((..((....))..))) | 43.1 | -19.9 |
| GCCCCTACGAAAGTAGGC (((..(((....)))))) | 36.7 | -6.61 |
| GCCCCTCCGAAAGGAGGC (((..(((....)))))) | 39.8 | -5.85 |
| GCCCGACGAAAGTCCGGC (((.(((....))).))) | 51.8 | -30.7 |
| GCCCGCCGAAAGGCGGC (((.(((....)))))) | 66.6 | -7.03 |
| GCCCGCGAAAGCGAAGGC ((((((....)))..))) | 63.3 | -24.8 |
| GCCCGCGAAAGCGGAGGC ((((((....)))..))) | 60 | -13.7 |
| GCCCGGCGAAAGCCACGC ((..(((....)))..)) | 35.9 | -8.86 |

| Sequence | Tm [1] [°C] | folding enthalpy [2] [kcal/mol] |
| --- | --- | --- |
| GCCCGGCGAAAGCCTTGC ((..(((....)))..)) | 35.7 | -8.46 |
| GCCCGGCGAAAGCGGAGC ((.(.((....)).).)) | 54.8 | -14.8 |
| GCCCGGGCGAAAGCCGGC (((..(((....)))))) | 59.5 | -12.5 |
| GCCCGTGCGAAAGCAGGC (((..(((....)))))) | 52 | -12.4 |
| GCCCGTGGAAACATGGGC ((((.((....)).)))) | 61.2 | -46 |
| GCCCTACGAAAGTAGGC (((.(((....)))))) | 56.8 | -13 |
| GCCCTACGAAAGTATGGC (((.(((....))).))) | 49 | -34.3 |
| GCCCTCACGAAAGTGGGC (((..(((....)))))) | 53.5 | -19.4 |
| GCCCTCCGAAAGGAAGGC (((.(((....))).))) | 53 | -30.8 |
| GCCCTCCGAAAGGACGGC (((.(((....))).))) | 50.4 | -40.7 |
| GCCCTCGAAAGAGCTGGC ((((((....)))..))) | 42.3 | -24.7 |
| GCCCTCGAAAGAGGAGGC ((((((....)))..))) | 51.9 | -17 |
| GCCCTCGAAAGAGTCGGC ((((((....)))..))) | 40.9 | -24.1 |
| GCCCTCGGAAACGAAGGC (((.(((....))).))) | 46.6 | -34.1 |
| GCCCTCTCGAAAGAGGGC (((..(((....)))))) | 68.1 | -40.5 |
| GCCCTGCGAAAGCAAGGC (((.(((....))).))) | 55.7 | -33.9 |
| GCCCTGCGAAAGCACCGC ((..(((....)))..)) | 32.4 | -7.84 |
| GCCCTGCGAAAGCCCGGC (((..((....))..))) | 39.1 | -23 |
| GCCCTGCGAAAGCGCGGC (((..((....))..))) | 54.5 | -21.5 |
| GCCCTGGGAAACCAAGGC (((.(((....))).))) | 44.8 | -30.1 |
| GCCCTTCCGAAAGGAGGC (((..(((....)))))) | 41.1 | -17.7 |
| GCCCTTCGAAAGAACGGC (((.(((....))).))) | 42.2 | -29.7 |
